Assays:
[1] = Cytotoxicity against african green monkey BGM cells after 24 hrs by MTT assay; assay type: cell-based; conditions: chlorocebus aethiops, read-out: MLD50
How it was run: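 MTT (3 mg/mL) was added, the supernatant was removed after 3 h, and the dye was dissolved in DMSO. Read at 570 nm. MLD50 (minimal lethal dose for 50% of cells) taken from non-linear regression dose–response curves.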

Plasmodium falciparum [2] = assay: Antimalarial activity against chloroquine/sulfadoxine-resistant Plasmodium falciparum W2 infected in human A+ erythrocytes assessed as reduction in parasite growth after 72 hrs by HRP2 detection based ELISA; assay type: functional, organism-based; conditions: W2, 72 h
How it was run: (§1)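 P. falciparum W2 cultured in human A+ erythrocytes in RPMI 1640 with human serum, sorbitol-synchronized to rings. Parasitemia 0.05%, hematocrit 1.5%. […] Three freeze-thaw cycles, then HRPII sandwich ELISA read at 450 nm. IC50 from non-linear regression dose–response curves, three separate experiments (±SD).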

[3] = Selectivity index, ratio of MLD50 for african green monkey BGM cells to IC50 for chloroquine/sulfadoxine-resistant Plasmodium falciparum W2; assay type: toxicity, cell-based; conditions: read-out: Selectivity Index
How it was run: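 Selectivity index calculated from the BGM MLD50 (24 h MTT, 570 nm, non-linear regression) and the W2 IC50 (72 h HRPII ELISA in A+ erythrocytes).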

Plasmodium falciparum [4] = assay: Antimalarial activity against chloroquine-resistant Plasmodium falciparum W2; assay type: functional, organism-based; how it was run: as §1
Plasmodium falciparum [5] = assay: Antimalarial activity against chloroquine-resistant and mefloquine-sensitive Plasmodium falciparum W2 infected in human A+ erythrocytes after 72 hrs by HRP2 detection based ELISA; assay type: functional, organism-based; conditions: W2, 72 h; how it was run: as §1

Row | SMILES | CC50 at 24 h [1] [µM] | IC50 (Plasmodium falciparum [2]) [µM] | selectivity ratio [3] | IC50 (Plasmodium falciparum [4]) [µM] | IC50 (Plasmodium falciparum [5]) [µM]
1 | COc1ccc(S(=O)(=O)NCCCCNc2c(C#N)cnc3c2cnn3-c2ccccc2)cc1 | 498 | 5 | 99.6 | – | –
2 | N#Cc1cnc2c(cnn2-c2ccccc2)c1NCCCCN | 503 | 5 | 101 | – | –
3 | CCOC(=O)c1cnc2c(cnn2-c2ccccc2)c1NCCCCNS(=O)(=O)c1ccccc1 | 822 | 6.52 | 126 | – | –
4 | N#Cc1cnc2c(cnn2-c2ccccc2)c1NCCCCNS(=O)(=O)c1ccccc1 | 248 | 4.2 | 59 | – | –
5 | CCOC(=O)c1cnc2c(cnn2-c2ccccc2)c1NCCCCNS(=O)(=O)c1ccc(OC)cc1 | 995 | 9.3 | 107 | – | –
6 | O=Cc1cn(-c2ccnc3cc(Cl)ccc23)nn1 | – | – | – | 1.4 | –
7 | CCOC(=O)c1cnc2c(cnn2-c2ccccc2)c1NCCCCNS(=O)(=O)c1ccc(Cl)cc1 | > 1000 | 3.6 | > 278 | – | –
8 | Cc1ccc(S(=O)(=O)NCCCCNc2c(C#N)cnc3c2cnn3-c2ccccc2)cc1 | 682 | 3.6 | 189 | – | –
9 | N#Cc1cnc2c(cnn2-c2ccccc2)c1NCCCCNS(=O)(=O)c1ccc(Cl)cc1 | 418 | 7.5 | 55.7 | – | –
10 | N#Cc1cnc2c(cnn2-c2ccccc2)c1NCCCCNS(=O)(=O)c1ccc(F)cc1 | 508 | 9.3 | 54.6 | – | –
11 | CCOC(=O)c1cnc2c(cnn2-c2ccccc2)c1NCCCCNS(=O)(=O)c1ccc(F)cc1 | 993 | 4.12 | 241 | – | –
12 | CCOC(=O)c1cnc2c(cnn2-c2ccccc2)c1NCCCCNS(=O)(=O)c1ccc(C)cc1 | 596 | 3.46 | 172 | – | –
13 | Cc1cc(Nc2ccc3ccccc3c2)n2nc(C(F)(F)F)nc2n1 | – | – | – | – | 0.023
14 | COc1ncnc(NS(=O)(=O)c2ccc(N)cc2)c1OC [SULFADOXINE] | 310 | 15 | 20.7 | – | –
